Test results as given in ChEMBL document CHEMBL2057126, “Discovery of new inhibitors of Cdc25B dual specificity phosphatases by structure-based virtual screening” (J Med Chem, 2012).
The source made the active and inactive calls. The calls are words filed in the database; no cut-off is given here.

Assays:
[1] = target: T1, M-phase inducer phosphatase 2 (Homo sapiens) (UniProt P30305); experiment: Inhibition of recombinant phosphatase activity of Cdc25B catalytic domain expressed in Escherichia coli BL21(DE3) using OMFP as substrate at 50 uM by spectrofluorimetric analysis
T1 sequence (whole entry): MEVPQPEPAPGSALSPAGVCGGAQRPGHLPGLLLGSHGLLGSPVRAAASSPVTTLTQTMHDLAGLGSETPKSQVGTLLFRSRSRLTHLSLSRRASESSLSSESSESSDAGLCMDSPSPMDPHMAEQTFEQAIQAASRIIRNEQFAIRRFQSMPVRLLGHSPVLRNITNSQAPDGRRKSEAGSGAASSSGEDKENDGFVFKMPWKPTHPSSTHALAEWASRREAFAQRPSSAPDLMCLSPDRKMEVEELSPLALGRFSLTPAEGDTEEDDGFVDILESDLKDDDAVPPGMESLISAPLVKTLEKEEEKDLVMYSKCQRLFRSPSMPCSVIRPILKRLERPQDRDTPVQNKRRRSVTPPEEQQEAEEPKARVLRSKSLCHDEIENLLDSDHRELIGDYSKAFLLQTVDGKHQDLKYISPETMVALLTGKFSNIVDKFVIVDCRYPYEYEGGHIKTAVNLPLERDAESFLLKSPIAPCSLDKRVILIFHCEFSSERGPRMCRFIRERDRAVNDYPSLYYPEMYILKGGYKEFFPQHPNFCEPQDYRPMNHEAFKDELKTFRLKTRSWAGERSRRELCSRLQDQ
Method in brief: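 Single-point screen: percent inhibition of Cdc25B phosphatase activity (OMFP hydrolysis) measured with inhibitor at 50 μM.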

[2] = target: T1, M-phase inducer phosphatase 2 (Homo sapiens); experiment: Inhibition of recombinant phosphatase activity of Cdc25B catalytic domain expressed in Escherichia coli BL21(DE3) using OMFP as substrate at 100 uM after 15 mins by fluorimetric assay
[3] = target: T1, M-phase inducer phosphatase 2 (Homo sapiens); experiment: Reversible inhibition of recombinant phosphatase activity of Cdc25B catalytic domain expressed in Escherichia coli BL21(DE3) assessed as residual activity of enzyme measured after 10 fold dilution at 100 uM preincubated for 20 mins
[4] = target: T2, M-phase inducer phosphatase 3 (Homo sapiens) (UniProt P30307); experiment: Inhibition of recombinant phosphatase activity of Cdc25C catalytic domain expressed in Escherichia coli BL21(DE3) using OMFP as substrate at 100 uM after 15 mins by fluorimetric assay
T2 sequence (whole entry): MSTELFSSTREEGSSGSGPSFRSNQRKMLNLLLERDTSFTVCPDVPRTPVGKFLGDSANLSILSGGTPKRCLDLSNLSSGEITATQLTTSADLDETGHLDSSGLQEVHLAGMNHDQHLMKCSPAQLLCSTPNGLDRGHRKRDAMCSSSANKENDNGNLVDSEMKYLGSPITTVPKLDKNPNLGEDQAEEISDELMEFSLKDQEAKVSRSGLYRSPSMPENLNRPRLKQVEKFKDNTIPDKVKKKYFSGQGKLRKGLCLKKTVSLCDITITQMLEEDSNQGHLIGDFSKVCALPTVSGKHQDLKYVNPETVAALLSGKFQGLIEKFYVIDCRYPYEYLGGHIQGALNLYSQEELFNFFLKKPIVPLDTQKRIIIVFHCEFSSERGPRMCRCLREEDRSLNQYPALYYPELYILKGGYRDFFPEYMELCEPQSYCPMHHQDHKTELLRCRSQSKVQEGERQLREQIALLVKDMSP

[5] = target: T3, M-phase inducer phosphatase 1 (Homo sapiens) (UniProt P30304); experiment: Inhibition of recombinant phosphatase activity of Cdc25A catalytic domain expressed in Escherichia coli BL21(DE3) using OMFP as substrate at 100 uM after 15 mins by fluorimetric assay
T3 sequence (whole entry): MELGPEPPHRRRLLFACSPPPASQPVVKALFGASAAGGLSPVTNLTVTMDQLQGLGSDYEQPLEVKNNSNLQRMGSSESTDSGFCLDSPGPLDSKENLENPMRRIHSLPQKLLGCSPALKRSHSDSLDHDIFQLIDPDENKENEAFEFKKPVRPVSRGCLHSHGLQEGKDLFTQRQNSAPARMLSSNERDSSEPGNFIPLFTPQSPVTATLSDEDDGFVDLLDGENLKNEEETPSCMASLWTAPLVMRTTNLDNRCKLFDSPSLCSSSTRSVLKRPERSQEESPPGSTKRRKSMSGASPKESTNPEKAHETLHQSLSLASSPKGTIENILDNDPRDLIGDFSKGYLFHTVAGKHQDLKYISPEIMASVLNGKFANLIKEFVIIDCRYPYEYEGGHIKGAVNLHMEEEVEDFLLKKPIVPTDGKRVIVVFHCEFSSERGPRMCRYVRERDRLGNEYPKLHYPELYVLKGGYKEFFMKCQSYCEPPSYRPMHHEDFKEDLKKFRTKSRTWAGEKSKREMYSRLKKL

[6] = target: T1, M-phase inducer phosphatase 2 (Homo sapiens); experiment: Irreversible inhibition of recombinant phosphatase activity of Cdc25B catalytic domain expressed in Escherichia coli BL21(DE3) assessed as residual activity of enzyme measured after 10 fold dilution at 50 uM preincubated for 20 mins
Method in brief: (§1)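 Dilution test: Cdc25B pretreated with inhibitor for up to 20 min, mixture diluted 10-fold, and residual phosphatase activity measured to judge reversible versus irreversible inhibition.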

[7] = target: T4, M-phase inducer phosphatase 1 (Homo sapiens, UniProt P30304); experiment: Inhibition of recombinant phosphatase activity of Cdc25A catalytic domain expressed in Escherichia coli BL21(DE3) using OMFP as substrate by Lineweaver-Burk plot analysis
T4 sequence (P30304 whole entry): T3 sequence (whole entry)
Method in brief: (§2)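 Purified recombinant Cdc25A catalytic domain; phosphatase activity measured as OMFP hydrolysis versus inhibitor concentration to derive IC50, with Ki calculated from kinetic measurements. Results are averages ± SD of three determinations.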

[8] = target: T5, M-phase inducer phosphatase 2 (Homo sapiens, UniProt P30305); experiment: Competitive inhibition of recombinant phosphatase activity of Cdc25B catalytic domain expressed in Escherichia coli BL21(DE3) using OMFP as substrate by Lineweaver-Burk plot analysis
T5 sequence (P30305 whole entry): T1 sequence (whole entry)

[9] = target: T5, M-phase inducer phosphatase 2; experiment: Inhibition of recombinant phosphatase activity of Cdc25B catalytic domain expressed in Escherichia coli BL21(DE3) using OMFP as substrate by spectrofluorimetric analysis
[10] = target: T4, M-phase inducer phosphatase 1; experiment: Inhibition of recombinant phosphatase activity of Cdc25A catalytic domain expressed in Escherichia coli BL21(DE3) using OMFP as substrate by spectrofluorimetric analysis; method in brief: as §2
[11] = target: T1, M-phase inducer phosphatase 2 (Homo sapiens); experiment: Reversible inhibition of recombinant phosphatase activity of Cdc25B catalytic domain expressed in Escherichia coli BL21(DE3) assessed as residual activity of enzyme measured after 10 fold dilution at 50 uM preincubated for 20 mins; method in brief: as §1
[12] = target: T1, M-phase inducer phosphatase 2 (Homo sapiens); experiment: Reversible inhibition of recombinant phosphatase activity of Cdc25B catalytic domain expressed in Escherichia coli BL21(DE3) assessed as residual activity of enzyme measured after 10 fold dilution at 100 uM preincubated for 20 mins
Method in brief: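 Cdc25B (0.5 μg) preincubated 20 min at room temperature with 100 μM inhibitor or DMSO vehicle, then diluted 10-fold. Residual phosphatase activity was read after adding OMFP substrate and expressed as percent of the untreated control. Mean ± SD of three determinations.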

| Structure (SMILES) | inhibition [1] [%] | inhibition [2] [%] | inhibition [4] [%] | inhibition [5] [%] | also measured |
| --- | --- | --- | --- | --- | --- |
| O=C(O)c1cccc(Nc2ccccc2C(=O)O)c1 | 18 | – | – | – | – |
| CN(CCC(=O)O)C1=Nc2ccc(Cl)cc2C(c2ccccc2)=[N+]([O-])C1 | – | 43 | 48 | 28 | inhibition [3]: Active |
| O=C(O)c1ccccc1C(=O)c1ccc(Cl)c([N+](=O)[O-])c1 | 13 | – | – | – | – |
| O=C(O)c1ccccc1C(=O)c1cccc2ccccc12 | 41 | – | – | – | – |
| CC1=NN(c2ccc(S(=O)(=O)O)cc2)C(=O)/C1=C/c1ccc(Cl)cc1 | – | 46 | 54 | 17 | inhibition [3]: Active |
| O=C1C=C(Nc2nc(O)cc(C(=O)O)n2)c2ccccc2C1=O | 60 | – | – | – | inhibition [6]: Active |
| COc1ccc(Cc2ccc3[nH]c(=O)cc(C)c3c2)cc1S(=O)(=O)O | – | – | – | – | Ki [7]: 203 µM; Ki [8]: 84 µM; IC50 [9]: 133 µM; IC50 [10]: 86 µM |
| O=C(O)C1CCCN1Cc1c[nH]c2ccccc12 (stereo unspecified) | – | 37 | 45 | 39 | – |
| O=C(O)c1cc(C(=O)C(=O)c2cc(C(=O)O)c(O)c3ccccc23)c2ccccc2c1O | 26 | – | – | – | – |
| Nc1ccc(C(=O)O)cc1S(=O)(=O)c1cc(C(=O)O)ccc1N | 62 | – | – | – | IC50 [9]: 20.1 µM; inhibition [11]: Active |
| O=C(Nc1ccc2ncccc2c1)Nc1ccc2ncccc2c1 | – | 32 | 48 | 47 | inhibition [3]: Active |
| O=C(O)c1ccc(C(=O)c2ccccc2C(=O)O)cc1 | 12 | – | – | – | – |
| O=C(O)c1ccccc1C(=O)c1ccc(-c2ccccc2)cc1 | 54 | – | – | – | IC50 [9]: 23.1 µM; inhibition [11]: Active |
| CC(C)(Oc1ccc(-c2cccc3ccccc23)cc1)C(=O)O | – | 40 | 50 | 47 | inhibition [3]: Active |
| CC1C2C=CC1C(c1c3ccc(=O)c(O)c-3oc3c(O)c(O)ccc13)C2C(=O)O (stereo unspecified) | – | 98 | 98 | 98 | inhibition [12]: Active |
| O=C(O)c1cccc(Oc2ccc(C(=O)O)c([N+](=O)[O-])c2)c1 | 37 | – | – | – | – |

| Structure (SMILES) | inhibition [1] [%] | inhibition [2] [%] | inhibition [4] [%] | inhibition [5] [%] | also measured |
| --- | --- | --- | --- | --- | --- |
| COc1cc(O)c(C(=O)c2ccccc2)cc1S(=O)(=O)O | 49 | – | – | – | – |
| Sc1ccc2ccccc2c1CNCc1ccccc1 | – | 60 | 53 | 35 | – |
| Cn1c(COc2ccccc2C(=O)O)nc2ccccc21 | – | 43 | 35 | 10 | inhibition [3]: Active |
| O=C1C=C(Nc2cccc(C(=O)O)c2)c2ccccc2C1=O | 85 | – | – | – | inhibition [6]: Active; IC50 [9]: 4.2 µM |
| O=C(O)c1ccccc1-c1ccccc1C(=O)Nc1ccc2c(c1)nc(O)c1ccccc12 | – | 45 | 48 | 66 | inhibition [3]: Active |
| O=C(O)c1cccc(F)c1C(=O)c1ccc2ccccc2c1 | 34 | – | – | – | – |
| O=C(O)c1ccccc1C(=O)c1cccc([N+](=O)[O-])c1 | 17 | – | – | – | – |
| O=C(O)c1ccccc1C(=O)c1ccc(O)c([N+](=O)[O-])c1 | 13 | – | – | – | – |
| NS(=O)(=O)c1cc2c(cc1Cl)N=C(CCC(=O)O)NS2(=O)=O | – | 41 | 47 | 21 | inhibition [3]: Active |
| Nc1ccc(-c2ccc(Nc3cc(S(=O)(=O)O)c(N)c4c3C(=O)c3ccccc3C4=O)cc2)c(S(=O)(=O)O)c1 | – | 89 | 49 | 72 | – |
| O=C(C(=O)c1ccc(O)c(O)c1)c1ccc(O)c(O)c1 | 22 | – | – | – | – |
| CNc1ccc(C(=O)c2ccccc2C(=O)O)cc1[N+](=O)[O-] | 65 | – | – | – | IC50 [9]: 7.9 µM; inhibition [11]: Active |
| CC(=O)c1ccc(C(=O)c2ccccc2C(=O)O)cc1 | 20 | – | – | – | – |
| O=C1C=C(Nc2nc(C(=O)O)cc(=O)[nH]2)c2ccccc2C1=O | – | – | – | – | IC50 [9]: 9.9 µM |
| Nc1ccc(Cc2ccc(N)c(C(=O)O)c2)cc1C(=O)O | 52 | – | – | – | IC50 [9]: 23.8 µM; inhibition [11]: Active |
| O=C(O)c1ccccc1C(=O)CCC(=O)c1ccccc1C(=O)O | 20 | – | – | – | – |
